Experimental findings from ChEMBL document CHEMBL1129254, “3-[2-(N-phenylacetamide)]-1,5-benzodiazepines: orally active, binding selective CCK-A agonists” (J Med Chem, 1996) are described below.

In general, IC50 refers to the concentration that inhibits the measured activity by half.

The species entered for one test is Cavia porcellus. Briefly: Relative efficacy determined by the maximal contraction observed at 30 uM, standardized to CCK-8. It is filed as functional. An outline of the steps:
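Isolated guinea pig gallbladder contraction. Maximal contraction at 30 μM test ligand expressed relative to CCK-8 (1 μM) = 1.0; n ≥ 3.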

The target of test [1] is T1, Gastrin/cholecystokinin type B receptor (Homo sapiens, UniProt P32239).
T1 sequence (P32239 whole entry): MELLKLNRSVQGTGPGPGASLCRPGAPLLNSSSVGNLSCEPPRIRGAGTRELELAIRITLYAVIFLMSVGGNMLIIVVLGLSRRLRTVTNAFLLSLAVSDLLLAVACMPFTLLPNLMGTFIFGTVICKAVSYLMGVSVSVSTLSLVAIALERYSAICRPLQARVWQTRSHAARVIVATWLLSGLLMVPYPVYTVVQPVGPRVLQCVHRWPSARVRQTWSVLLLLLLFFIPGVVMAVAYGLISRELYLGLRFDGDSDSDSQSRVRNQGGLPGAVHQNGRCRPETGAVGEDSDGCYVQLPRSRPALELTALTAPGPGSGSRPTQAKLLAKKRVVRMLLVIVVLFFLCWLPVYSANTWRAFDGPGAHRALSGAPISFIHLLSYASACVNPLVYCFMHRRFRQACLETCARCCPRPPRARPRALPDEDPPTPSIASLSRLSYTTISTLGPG
Briefly: Binding affinity against human Cholecystokinin type B receptor in CHO-K1 cells using [125I]-Bolton-Hunter CCK-8 as radioligand. It is filed as cell-based.

Test [2] concerns the target T2, Cholecystokinin receptor type A (Homo sapiens, UniProt P32238).
T2 sequence (P32238 whole entry): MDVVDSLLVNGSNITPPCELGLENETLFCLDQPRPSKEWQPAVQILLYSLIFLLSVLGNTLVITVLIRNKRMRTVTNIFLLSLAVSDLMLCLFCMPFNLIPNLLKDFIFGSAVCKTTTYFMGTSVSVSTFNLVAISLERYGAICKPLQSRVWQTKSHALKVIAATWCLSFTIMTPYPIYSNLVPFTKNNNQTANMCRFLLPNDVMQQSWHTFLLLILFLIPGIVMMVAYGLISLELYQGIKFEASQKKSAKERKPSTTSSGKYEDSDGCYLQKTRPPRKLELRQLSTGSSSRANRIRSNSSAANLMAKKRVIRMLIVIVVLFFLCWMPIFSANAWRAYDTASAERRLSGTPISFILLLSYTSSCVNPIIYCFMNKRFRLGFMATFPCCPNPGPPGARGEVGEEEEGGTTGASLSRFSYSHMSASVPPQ
Briefly: Binding affinity against human Cholecystokinin type A receptor in membrane preparation isolated from CHO-K1 cells stably transfected with cDNA of human CCK-A using [125I]-Bolton-Hunter CCK-8 as radioligand. Format: cell membranes.

Test [3] addresses T3, Cholecystokinin receptor type A (Cavia porcellus) (UniProt Q63931).
T3 sequence (whole entry): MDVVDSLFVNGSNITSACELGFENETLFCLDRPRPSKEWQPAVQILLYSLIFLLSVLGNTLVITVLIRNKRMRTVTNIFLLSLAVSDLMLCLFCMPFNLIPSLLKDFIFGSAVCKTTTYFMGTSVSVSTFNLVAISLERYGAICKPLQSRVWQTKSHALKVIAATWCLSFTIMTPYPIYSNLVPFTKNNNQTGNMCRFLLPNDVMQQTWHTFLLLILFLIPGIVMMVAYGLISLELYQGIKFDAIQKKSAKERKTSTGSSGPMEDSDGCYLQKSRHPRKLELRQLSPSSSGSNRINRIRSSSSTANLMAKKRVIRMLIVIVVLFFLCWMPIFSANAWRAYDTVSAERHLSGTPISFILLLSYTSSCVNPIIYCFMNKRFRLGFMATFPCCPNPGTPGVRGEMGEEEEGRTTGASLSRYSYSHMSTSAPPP
Briefly: In vitro agonist activity against Cholecystokinin type A receptor isolated from guinea pig gall bladder. It is filed as functional, tissue-based.

For test [4], the system named is Mus musculus. Briefly: Compound tested in vivo for mouse gallbladder emptying at 0.1 uM/kg, ip. It is filed as functional.
The subject of test [5] is Mus musculus. Briefly: Compound tested in vivo for mouse gallbladder emptying at 1.0 uM/kg, po. Format: functional.
Test [6] relates to Mus musculus. Briefly: Compound tested in vivo for mouse gallbladder emptying at 10 uM/kg, po. It is filed as functional.

In the case of `CC(C)N(C(=O)CN1C(=O)C(NC(=O)Oc2ccccc2)C(=O)N(c2ccccc2)c2ccccc21)c1ccccc1` (configuration not stated), the RE in the test listed under Cavia porcellus came out at 0.2.

With `CC(C)N(C(=O)CN1C(=O)C(CC(=O)Nc2ccccc2)C(=O)N(c2ccccc2)c2ccccc21)c1ccccc1` (configuration not stated), the IC50 in test [1] is 832 nM; in test [2], 155 nM. In test [3], this compound came in with an ED50 of 430 nM. Besides, the RE in the test listed under Cavia porcellus is on record as 0.5. The Activity in the test with Mus musculus [4] was determined as 63%; with Mus musculus [5], 34%.

As to `CC(C)N(C(=O)CN1C(=O)C(NC(=O)Nc2ccccc2)C(=O)N(c2ccccc2)c2ccccc21)c1ccccc1` (configuration not stated), the ED50 in test [3] is 1600 nM. The compound also had an RE in the test filed under Cavia porcellus of 0.8. In the test on Mus musculus [4], this compound returned an Activity of 78%.

In turn, `CC(C)N(C(=O)CN1C(=O)C(OC(=O)Nc2ccccc2)C(=O)N(c2ccccc2)c2ccccc21)c1ccccc1` (configuration not stated) returned an RE in the test listed under Cavia porcellus of 0.2.

As to `CCC1(CC(=O)Nc2ccccc2)C(=O)N(CC(=O)N(c2ccccc2)C(C)C)c2ccccc2N(c2ccccc2)C1=O` (configuration not stated), the IC50 in test [1] was 794 nM. This compound also yielded an ED50 in test [3] of 780 nM. Also, the RE in the test listed under Cavia porcellus was found to be 0.6. The Activity is on record as 68% in the test with Mus musculus [4], 45% in the test with Mus musculus [5] and 42% in the test on Mus musculus [6].

`CC(C)N(C(=O)CN1C(=O)C(NC(=O)Cc2ccccc2)C(=O)N(c2ccccc2)c2ccccc21)c1ccccc1` (configuration not stated) came in with an RE in the test listed under Cavia porcellus of 0.3.

For the compound `CSCC[C@H](NC(=O)[C@H](Cc1ccc(OS(=O)(=O)O)cc1)NC(=O)[C@@H](N)CC(=O)O)C(=O)NCC(=O)N[C@@H](Cc1c[nH]c2ccccc12)C(=O)N[C@@H](CCSC)C(=O)N[C@@H](CC(=O)O)C(=O)N[C@@H](Cc1ccccc1)C(N)=O` [SINCALIDE], in test [3], the ED50 was 2 nM. The compound further had an RE in the test filed under Cavia porcellus of 1.

In the case of `CC(C)N(C(=O)CN1C(=O)C(CC(=O)Nc2ccccc2)(Cc2ccccc2)C(=O)N(c2ccccc2)c2ccccc21)c1ccccc1` (configuration not stated), the figures for the IC50 in test [1] and in test [2] were 8910 nM and 389 nM, respectively.

In turn, `CC(C)N(C(=O)CN1C(=O)C(C)(NC(=O)Nc2ccccc2)C(=O)N(c2ccccc2)c2ccccc21)c1ccccc1` (configuration not stated) showed an IC50 in test [1] of 282 nM. Moreover, in test [3], the ED50 was above 10000 nM. In the test filed under Cavia porcellus, this compound returned an RE of 0.5.

With `CC(C)N(C(=O)CN1C(=O)C(C)(CC(=O)Nc2ccccc2)C(=O)N(c2ccccc2)c2ccccc21)c1ccccc1` (configuration not stated), the IC50 in test [1] was 8320 nM; in test [2] it was 75.9 nM. The same compound showed an ED50 in test [3] of 200 nM. Also, the RE in the test listed under Cavia porcellus is given as 0.7. In addition, the Activity is 73% in the test with Mus musculus [4], 36% in the test on Mus musculus [5] and 73% in the test on Mus musculus [6].
